The record followed here is ChEMBL document CHEMBL1141595, “1-(2-Phenoxyphenyl)methanamines: SAR for dual serotonin/noradrenaline reuptake inhibition, metabolic stability and hERG affinity” (Bioorg Med Chem Lett, 2008).

Bounds are passed on as bounds.

Data set [1] deals with Sodium-dependent dopamine transporter (Homo sapiens, UniProt Q01959). In words: Inhibition of [3H]dopamine uptake at human dopamine transporter expressed in HEK293 cells. Type of data set: cell-based. In outline:
(§1)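 HEK293 cells each expressing one human amine transporter, 7500 cells/well, preincubated 5 min at 25 °C with compound or DMSO vehicle. Uptake was started with tritiated substrate: 5-HT 50 nM (5 min), NA 200 nM (15 min), DA 200 nM (5 min), shaken at 25 °C. Stopped by ice-cold wash and filtration, then scintillation counting.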

The target of data set [2] is Sodium-dependent noradrenaline transporter (Homo sapiens, UniProt P23975). Nature of the data set: Inhibition of [3H]NA uptake at human NA transporter expressed in HEK293 cells. Type of data set: cell-based. In outline: as §1
Data set [3] can be described thus: Metabolic stability assessed as intrinsic clearance in human liver microsomes. Type of data set: ADME, Microsome. A general note: Microsomes from liver hold many membrane-bound enzymes, among them those of drug oxidation.
Data set [4] deals with Sodium-dependent serotonin transporter (Homo sapiens, UniProt P31645). In words: Inhibition of [3H]5HT uptake at human 5HT transporter expressed in HEK293 cells. Type of data set: cell-based. In outline: as §1
Data set [5] is described as follows: Membrane permeability by PAMPA assay. Type of data set: ADME.
For data set [6], the target named is Voltage-gated inwardly rectifying potassium channel KCNH2 (Homo sapiens, UniProt Q12809). Nature of the data set: Binding affinity to human ERG.
Chain of Voltage-gated inwardly rectifying potassium channel KCNH2 (Q12809 whole entry): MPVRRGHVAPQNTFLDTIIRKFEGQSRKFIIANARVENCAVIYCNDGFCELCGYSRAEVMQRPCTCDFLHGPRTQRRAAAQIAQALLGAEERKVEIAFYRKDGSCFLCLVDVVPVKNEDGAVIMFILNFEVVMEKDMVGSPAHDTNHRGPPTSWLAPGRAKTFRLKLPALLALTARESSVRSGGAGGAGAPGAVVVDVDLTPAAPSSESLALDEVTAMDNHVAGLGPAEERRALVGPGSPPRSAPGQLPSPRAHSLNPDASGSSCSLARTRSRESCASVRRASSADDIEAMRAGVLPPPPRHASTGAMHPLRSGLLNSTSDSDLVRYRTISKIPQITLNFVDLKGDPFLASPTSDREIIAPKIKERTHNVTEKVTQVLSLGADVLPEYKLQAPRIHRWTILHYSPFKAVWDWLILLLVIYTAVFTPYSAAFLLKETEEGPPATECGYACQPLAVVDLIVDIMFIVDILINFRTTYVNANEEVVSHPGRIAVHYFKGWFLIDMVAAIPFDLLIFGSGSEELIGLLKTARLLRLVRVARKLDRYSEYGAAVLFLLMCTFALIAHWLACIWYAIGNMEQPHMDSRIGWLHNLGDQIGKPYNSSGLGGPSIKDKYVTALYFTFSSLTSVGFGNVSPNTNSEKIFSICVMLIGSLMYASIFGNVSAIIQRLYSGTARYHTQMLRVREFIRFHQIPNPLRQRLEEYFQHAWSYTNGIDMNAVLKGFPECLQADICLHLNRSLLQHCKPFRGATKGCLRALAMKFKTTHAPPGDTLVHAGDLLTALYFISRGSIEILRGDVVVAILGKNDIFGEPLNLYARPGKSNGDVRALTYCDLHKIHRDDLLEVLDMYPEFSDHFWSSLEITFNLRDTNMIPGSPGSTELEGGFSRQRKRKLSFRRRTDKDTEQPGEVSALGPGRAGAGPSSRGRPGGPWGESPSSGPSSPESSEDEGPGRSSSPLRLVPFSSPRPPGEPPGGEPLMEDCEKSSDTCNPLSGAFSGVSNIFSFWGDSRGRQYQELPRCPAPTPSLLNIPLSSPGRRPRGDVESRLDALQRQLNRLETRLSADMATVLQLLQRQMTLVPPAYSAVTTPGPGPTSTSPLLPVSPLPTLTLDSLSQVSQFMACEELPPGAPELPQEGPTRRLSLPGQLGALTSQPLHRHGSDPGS

Chain of Sodium-dependent dopamine transporter (Q01959 whole entry): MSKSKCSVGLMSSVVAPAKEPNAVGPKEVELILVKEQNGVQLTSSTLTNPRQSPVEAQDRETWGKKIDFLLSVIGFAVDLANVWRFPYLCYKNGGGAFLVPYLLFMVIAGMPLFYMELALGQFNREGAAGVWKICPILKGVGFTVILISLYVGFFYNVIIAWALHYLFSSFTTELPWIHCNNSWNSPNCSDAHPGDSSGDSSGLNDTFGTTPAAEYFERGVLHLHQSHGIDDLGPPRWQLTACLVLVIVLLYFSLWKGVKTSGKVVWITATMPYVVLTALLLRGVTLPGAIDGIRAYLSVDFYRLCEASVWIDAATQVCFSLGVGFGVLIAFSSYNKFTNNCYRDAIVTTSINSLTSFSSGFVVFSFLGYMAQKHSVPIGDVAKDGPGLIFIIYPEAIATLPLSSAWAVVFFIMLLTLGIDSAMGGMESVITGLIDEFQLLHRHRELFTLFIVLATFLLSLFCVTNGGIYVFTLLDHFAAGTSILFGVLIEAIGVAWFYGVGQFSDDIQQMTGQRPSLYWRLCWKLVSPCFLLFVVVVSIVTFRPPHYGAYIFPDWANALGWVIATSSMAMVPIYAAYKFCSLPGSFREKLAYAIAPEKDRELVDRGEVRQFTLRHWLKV
Chain of Sodium-dependent noradrenaline transporter (P23975 whole entry): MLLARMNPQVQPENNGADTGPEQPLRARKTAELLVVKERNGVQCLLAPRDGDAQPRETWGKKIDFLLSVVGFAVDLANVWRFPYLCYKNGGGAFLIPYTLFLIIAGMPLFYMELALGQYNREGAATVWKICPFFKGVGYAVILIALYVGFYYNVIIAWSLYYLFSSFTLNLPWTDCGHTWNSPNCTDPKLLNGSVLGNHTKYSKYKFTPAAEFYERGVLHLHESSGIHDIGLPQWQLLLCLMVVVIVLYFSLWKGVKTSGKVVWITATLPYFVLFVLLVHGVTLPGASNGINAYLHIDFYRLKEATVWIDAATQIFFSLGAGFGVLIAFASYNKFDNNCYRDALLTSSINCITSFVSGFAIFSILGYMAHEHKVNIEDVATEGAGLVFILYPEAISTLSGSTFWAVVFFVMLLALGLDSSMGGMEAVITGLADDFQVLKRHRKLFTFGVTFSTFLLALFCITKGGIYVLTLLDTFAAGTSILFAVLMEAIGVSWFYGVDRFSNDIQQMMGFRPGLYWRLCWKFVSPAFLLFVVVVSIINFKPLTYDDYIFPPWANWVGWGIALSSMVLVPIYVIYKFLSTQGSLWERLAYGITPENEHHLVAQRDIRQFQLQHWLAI
Chain of Sodium-dependent serotonin transporter (P31645 whole entry): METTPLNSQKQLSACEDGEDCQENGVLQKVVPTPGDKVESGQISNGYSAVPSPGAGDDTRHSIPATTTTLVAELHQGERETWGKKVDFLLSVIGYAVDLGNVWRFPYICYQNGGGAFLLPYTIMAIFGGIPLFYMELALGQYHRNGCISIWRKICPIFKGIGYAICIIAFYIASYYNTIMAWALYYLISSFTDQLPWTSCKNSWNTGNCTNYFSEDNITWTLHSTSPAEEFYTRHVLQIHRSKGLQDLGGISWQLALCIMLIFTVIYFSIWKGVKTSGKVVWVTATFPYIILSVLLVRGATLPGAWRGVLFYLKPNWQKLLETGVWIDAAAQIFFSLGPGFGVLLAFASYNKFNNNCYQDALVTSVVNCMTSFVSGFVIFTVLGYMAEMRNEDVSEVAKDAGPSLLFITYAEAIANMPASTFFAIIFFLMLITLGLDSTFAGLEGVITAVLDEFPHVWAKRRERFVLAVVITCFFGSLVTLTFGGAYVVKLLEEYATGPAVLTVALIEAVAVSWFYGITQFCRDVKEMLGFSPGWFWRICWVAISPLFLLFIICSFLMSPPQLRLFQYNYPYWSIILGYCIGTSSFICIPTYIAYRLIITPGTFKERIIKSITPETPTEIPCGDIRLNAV

As usually defined, the IC50 is the concentration that inhibits the measured activity by half. High values mean lower potency, low ones higher potency. With `CNCc1ccccc1Oc1ccc(F)cc1Cl`, the IC50 was 6510 nM in data set [1] and 300 nM in data set [2].
The term microsomal CLint denotes the rate of metabolic loss divided by the concentration. Regarding `CN(C)Cc1ccccc1Oc1ccc(F)cc1Cl`, the figures for the IC50 in data set [1], in data set [4] and in data set [2] were 2130 nM, 32 nM and 46 nM, respectively. Further, the microsomal CLint in data set [3] amounted to 219 µL/min/mg.
Consider `CNCc1cc(N2CCCS2(=O)=O)ccc1Oc1ccc(Cl)cc1Cl`, for which the IC50 is 138 nM in data set [1], 12 nM in data set [4] and 17 nM in data set [2]. For the same molecule, the microsomal CLint in data set [3] came to 12 µL/min/mg.
As usually defined, the Papp is a coefficient for how fast a substance crosses the barrier. The low end stands for poor permeation, the high end for ready permeation. `CNCc1cc(C(=O)N(C)C)ccc1Oc1ccc(Cl)cc1OC`: the IC50 in data set [1] is greater than 40000 nM; in data set [4], 8 nM; in data set [2], 32 nM. The molecule further yielded an apparent permeability (Papp) in data set [5] of 15 ×10⁻⁶ cm/s. Moreover, the intrinsic metabolic clearance (microsomal CLint) in data set [3] stood at 15 µL/min/mg.
For the molecule `CNCc1ccccc1Oc1ccc(Cl)cc1Cl`, the IC50 in data set [1] was determined as 506 nM; in data set [4], 56 nM; in data set [2] it was 42 nM.
By Ki is commonly meant the equilibrium dissociation constant of an inhibitor or competing ligand from its target. In the case of `CNCc1cc(C(N)=O)ccc1Oc1ccc(Cl)cc1OC`, the half-maximal inhibitory concentration (IC50) in data set [1] is 21000 nM; in data set [4], 12 nM; in data set [2], 62 nM. In data set [5], this molecule came in with a Papp of 11 ×10⁻⁶ cm/s. Moreover, the intrinsic metabolic clearance (microsomal CLint) in data set [3] was 8 µL/min/mg. For the same molecule, the Ki in data set [6] is greater than 7500 nM.
`CNCc1cc(NS(C)(=O)=O)ccc1Oc1ccc(Cl)cc1C`: the IC50 came out at 320 nM in data set [1], 16 nM in data set [4] and 25 nM in data set [2]. Besides, in data set [5], the apparent permeability coefficient (Papp) stood at 2.2 ×10⁻⁶ cm/s. Further, in data set [3], the microsomal CLint came out at 8 µL/min/mg. This molecule also gave a Ki in data set [6] of 7250 nM.
As for `CNCc1cc(C(N)=O)ccc1Oc1ccc(Cl)cc1C`, the IC50 in data set [1] was determined as 2820 nM; in data set [4], 7 nM; in data set [2], 46 nM. Besides, in data set [3], the microsomal CLint is 8 µL/min/mg.
In the case of `CNCc1cc(N2CCCS2(=O)=O)ccc1Oc1ccc(Cl)cc1C`, the IC50 amounted to 47 nM in data set [1], 10 nM in data set [4] and 11 nM in data set [2]. For the same molecule, the Papp in data set [5] stood at 2.7 ×10⁻⁶ cm/s. In data set [3], the intrinsic clearance (microsomal CLint) turned out to be 11 µL/min/mg. The molecule also had an inhibitory constant (Ki) in data set [6] of 1590 nM.
In the case of `CNCc1ccccc1Oc1ccc(Cl)cc1OC`, the 50% inhibitory concentration (IC50) came out at 19600 nM in data set [1], 13 nM in data set [4] and 78 nM in data set [2]. Moreover, the intrinsic metabolic clearance (microsomal CLint) in data set [3] amounted to 9 µL/min/mg. Also, the affinity in data set [6] corresponds to a Ki of 4380 nM.
Consider `CNCc1cc(C(=O)N(C)C)ccc1Oc1ccc(Cl)cc1C`, for which the half-maximal inhibitory concentration (IC50) in data set [1] is 172 nM; in data set [4], 17 nM; in data set [2], 17 nM. The Papp in data set [5] worked out at 19 ×10⁻⁶ cm/s. Moreover, the intrinsic metabolic clearance (microsomal CLint) in data set [3] turned out to be 9 µL/min/mg. Affinity in data set [6] was put at a Ki of 3750 nM.
Regarding `CNCc1cc(C(=O)NC)ccc1Oc1ccc(Cl)cc1C`, the half-maximal inhibitory concentration (IC50) in data set [1] amounted to 387 nM; in data set [4], 14 nM; in data set [2], 26 nM. In addition, in data set [3], the intrinsic metabolic clearance (microsomal CLint) stood at 9 µL/min/mg.
For `CNCc1cc(C(=O)NC)ccc1Oc1ccc(Cl)cc1OC`, the IC50 in data set [1] came to 15700 nM; in data set [4], 13 nM; in data set [2] it was 78 nM. The same molecule yielded a Papp in data set [5] of 14 ×10⁻⁶ cm/s. Further, the microsomal CLint in data set [3] stood at 8 µL/min/mg. This molecule had an inhibition constant (Ki) in data set [6] greater than 7500 nM.
Turning to `CNCc1cc(C(N)=O)ccc1Oc1ccc(Cl)cc1Cl`, the values for the half-inhibitory concentration (IC50) in data set [1], in data set [4] and in data set [2] were 1210 nM, 37 nM and 84 nM, respectively. The Papp in data set [5] is 10 ×10⁻⁶ cm/s. The microsomal CLint in data set [3] stood at 8 µL/min/mg.
For the molecule `CNCc1ccccc1Oc1ccc(OC)cc1Cl`, the results for the half-inhibitory concentration (IC50) in data set [1], in data set [4] and in data set [2] were 5950 nM, 22 nM and 157 nM, respectively.
In the case of `CNCc1cc(C#N)ccc1Oc1ccc(Cl)cc1OC`, the values for the IC50 in data set [1], in data set [4] and in data set [2] were greater than 40000 nM, 5 nM and greater than 400 nM, respectively.
As for `CN(C)Cc1ccccc1Oc1ccc(Cl)cc1Cl`, the IC50 turned out to be 195 nM in data set [1], 4 nM in data set [4] and 11 nM in data set [2]. Moreover, the microsomal CLint in data set [3] was found to be 223 µL/min/mg.
In the same order, the values of `CN(C)Cc1ccccc1Oc1ccccc1Cl` are 2730 nM, 282 nM, 15 nM and 186 µL/min/mg.
For the molecule `CNCc1cc(C(=O)NC)ccc1Oc1ccc(Cl)cc1Cl`, the values for the half-inhibitory concentration (IC50) in data set [1], in data set [4] and in data set [2] were 800 nM, 13 nM and 38 nM, respectively. Further, the microsomal CLint in data set [3] turned out to be 9 µL/min/mg. Besides, affinity in data set [6] was put at a Ki of 1760 nM.
In the same order, the values of `COc1cc(Cl)ccc1Oc1ccccc1CN(C)C` are 3780 nM, 6 nM, 14 nM, 45 µL/min/mg and greater than 7500 nM.
Consider `CN(C)Cc1ccccc1Oc1cccc(Cl)c1`, for which the figures for the IC50 in data set [1], in data set [4] and in data set [2] were 194 nM, 238 nM and 82 nM, respectively.
Consider `CNCc1ccccc1Oc1ccc(Cl)cc1C`, for which the IC50 in data set [1] worked out at 421 nM; in data set [4], 18 nM; in data set [2] it was 22 nM. In addition, the microsomal CLint in data set [3] was found to be 20 µL/min/mg.
With `CN(C)Cc1ccccc1Oc1ccc(Cl)cc1F`, the IC50 stood at 421 nM in data set [1], 6 nM in data set [4] and 21 nM in data set [2].
Regarding `CNCc1ccccc1Oc1ccc(Cl)cc1F`, the intrinsic clearance (microsomal CLint) in data set [3] came to 22 µL/min/mg. Also, the values for the half-maximal inhibitory concentration (IC50) in data set [4] and in data set [2] were 73 nM and 429 nM, respectively. Further, the inhibitory constant (Ki) in data set [6] stood at 5930 nM.
Take `CN(C)Cc1ccccc1Oc1ccc(Cl)cc1`: the concentration for half-maximal inhibition (IC50) came out at 124 nM in data set [1], 18 nM in data set [4] and 256 nM in data set [2].
As for `CNCc1cc(C#N)ccc1Oc1ccc(Cl)cc1Cl`, the IC50 in data set [1] was 3010 nM; in data set [4], 28 nM; in data set [2], greater than 400 nM. In addition, the Ki in data set [6] was 2210 nM.
`CN(C)Cc1ccccc1Oc1ccccc1`: the IC50 is 660 nM in data set [4] and 70 nM in data set [2].
In the case of `Cc1cccc(CN(C2CCOCC2)[C@H]2CCNC2)c1C`, the intrinsic metabolic clearance (microsomal CLint) in data set [3] was less than 7 µL/min/mg.
As to `CNCc1cc(C(=O)N(C)C)ccc1Oc1ccc(Cl)cc1Cl`, the figures for the IC50 in data set [1], in data set [4] and in data set [2] were 275 nM, 11 nM and 33 nM, respectively. For the same molecule, the Papp in data set [5] was found to be 14 ×10⁻⁶ cm/s. The microsomal CLint in data set [3] is 13 µL/min/mg.
